pIC50, pKi: −log10 of the molar value. A value given as a limit tells only on which side of the number the result lay.

The values that follow come from ChEMBL document CHEMBL3259700, “2-Amino-1,3,4-thiadiazoles in the 7-hydroxy-N-neopentyl spiropiperidine indolinyl series as potent P2Y1 receptor antagonists” (Bioorg Med Chem Lett, 2014).

Series [1] can be described thus: Antiplatelet activity in human platelet-rich plasma assessed as inhibition of ADP-induced platelet aggregation in presence of 10 uM ADP.
Series [2] can be described thus: Antiplatelet activity in human platelet-rich plasma assessed as inhibition of ADP-induced platelet aggregation in presence of 2.5 uM ADP.
Series [3] concerns the target T1, P2Y purinoceptor 1 (Homo sapiens, UniProt P47900). In words: Displacement of [33P]2-MeS-ADP from human cloned P2Y1 receptor expressed in HEK293 cells by SPA analysis. Format: cell-based.
The nature of series [4]: Trough plasma concentration in rat at 0.5 mg/kg, po after 24 hrs. Type of series: ADME, organism-based. Also noted: dose 0.5 mg/kg, route oral. The following applies: read-out: Cmin. A digest of the protocol:
(§1)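 Cassette PK in rats, 0.5 mg/kg iv and 0.5 mg/kg p.o., vehicle 70% water, 10% ethanol, 10% cremophor, 10% N,N-dimethylacetamide; plasma trough concentrations taken 24 h after iv and p.o. dosing.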

A short description of series [5]: Metabolic stability in rat liver microsomes assessed as compound remaining after 10 mins. Format: ADME. The following applies: read-out: Stability. The procedure, abridged:
(§2)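 Test compound incubated 10 min with 0.5 µM rat or human liver microsomes; percentage of parent remaining measured.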

Series [6] can be described thus: Oral bioavailability in rat at 0.5 mg/kg. Type of series: ADME, organism-based. The following applies: in vivo. A digest of the protocol: as §1
Series [7] in a line: Metabolic stability in human liver microsomes assessed as compound remaining after 10 mins. Format: ADME. The following applies: read-out: Stability. A digest of the protocol:
as §2
Background: Liver microsomes are a subcellular fraction often used to study metabolism.

The nature of series [8]: Half life in rat at 0.5 mg/kg, iv and 0.5 mg/kg, po. Format: ADME, organism-based. The following applies: in vivo. A digest of the protocol: as §1
Series [9] can be described thus: Trough plasma concentration in rat at 0.5 mg/kg, iv after 24 hrs. Format: ADME, organism-based. Also noted: dose 0.5 mg/kg, route intravenous. The following applies: read-out: Cmin. The procedure, abridged:
as §1

Series [10] is described as follows: Clearance in rat at 0.5 mg/kg, iv and 0.5 mg/kg, po. Format: ADME, organism-based. The following applies: in vivo. A digest of the protocol:
as §1

A short description of series [11]: Volume of distribution at steady state in rat at 0.5 mg/kg, iv and 0.5 mg/kg, po. The following applies: in vivo, read-out: Vdss. Format: ADME, organism-based. The procedure, abridged: as §1
The nature of series [12]: Total AUC in rat at 0.5 mg/kg, iv. The following applies: in vivo. Format: ADME, organism-based. Further details: time AUCmax, dose 0.5 mg/kg, route intravenous. The procedure, abridged:
as §1

The target of series [13] is T1, P2Y purinoceptor 1. Nature of the series: Inhibition of P2Y1 receptor in human washed platelets assessed as decrease in 2-methylthio-ADP-induced calcium signal transduction pathway activation by FLIPR assay. Format: functional.

T1 sequence (P47900 whole entry): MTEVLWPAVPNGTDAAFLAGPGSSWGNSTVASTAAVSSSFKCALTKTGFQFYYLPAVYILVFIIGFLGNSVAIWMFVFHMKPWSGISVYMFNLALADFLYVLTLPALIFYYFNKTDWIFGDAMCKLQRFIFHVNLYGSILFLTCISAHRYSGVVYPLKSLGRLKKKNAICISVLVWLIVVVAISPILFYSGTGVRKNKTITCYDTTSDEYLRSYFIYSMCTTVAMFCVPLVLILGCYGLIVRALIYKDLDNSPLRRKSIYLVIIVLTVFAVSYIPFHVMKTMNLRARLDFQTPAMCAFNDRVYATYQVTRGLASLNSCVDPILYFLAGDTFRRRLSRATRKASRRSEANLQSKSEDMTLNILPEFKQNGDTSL

`CC(C)(C)c1ccccc1Oc1ncccc1NC(=O)Nc1ccc(OC(F)(F)F)cc1`: in series [1], the pIC50 was 4.96.
In the case of `CC(C)(C)c1ccccc1Oc1ncccc1Nc1nnc(-c2ccc(C(F)(F)F)cc2)s1`, the negative-log IC50 (pIC50) in series [2] was 5.12.
In the case of `CN(C)CC(C)(C)COc1cccc(-c2sc(Nc3cccnc3Oc3ccccc3C(C)(C)C)nc2C(F)(F)F)c1`, the pIC50 in [2] is 5.28; in series [1] it was 4.24.
At P2Y purinoceptor 1 [3], `CC(C)(C)CN1CCC2(CC1)CN(c1ccccc1NC(=O)Nc1nc3ccc(Cl)nc3s1)c1c(O)ccc(Cl)c12` had a pKi of 8.10. For the same compound, the concentration at 24 h in series [4] came out at 4.1 nM; in series [9], 10 nM. Also, the remaining at 10 min in [5] came to 86%; in series [7] it was 100%. In series [6], this compound registered a bioavailability of 36%. Further, in series [8], the half-life was 9.9 h. In addition, in series [10], the clearance was found to be 10 mL/min/kg. Also, in [11], the Vd amounted to 5.4 L/kg. Besides, in series [12], the AUC was 1.33 µM·h. The negative-log IC50 (pIC50) in series [1] was 6.89.
On to `CC(C)(C)CN1CCC2(CC1)CN(c1ccccc1Nc1nnc(-c3ccccc3)s1)c1c(O)ccc(C(F)(F)F)c12`, for which the pIC50 at P2Y purinoceptor 1 [13] is 9.72; in [1] it was 6.00. For the same compound, on P2Y purinoceptor 1 [3], the pKi was 8.02.
Regarding `CC(C)(C)CN1CCC2(CC1)CN(c1ccccc1Nc1nc(-c3ccccc3)ns1)c1c(O)ccc(Cl)c12`, the pIC50 on P2Y purinoceptor 1 [13] was 8.19; in series [1], 5.27.
As for `CC(C)(C)CN1CCC2(CC1)CN(c1ccccc1Nc1nnc(-c3ccccc3)o1)c1c(O)ccc(Cl)c12`, the values for the pIC50 (on P2Y purinoceptor 1 [13]; in [1]) were 7.31 and less than 5.00, respectively. This compound showed a pKi at P2Y purinoceptor 1 [3] of 8.21.
In the case of `CC(C)(C)CN1CCC2(CC1)CN(c1ccccc1Nc1cc(-c3ccccc3)on1)c1c(O)ccc(Cl)c12`, the negative-log IC50 (pIC50) in [1] was 5.05.
Consider `CC(C)(C)CN1CCC2(CC1)CN(c1ccccc1Nc1nc(-c3ccccc3)cs1)c1c(O)ccc(Cl)c12`, for which the pIC50 on P2Y purinoceptor 1 [13] is 7.27; in series [1], less than 5.00. Further, the pKi at P2Y purinoceptor 1 [3] is 7.70.
Taken in the same sequence, the figures for `CC(C)(C)CN1CCC2(CC1)CN(c1ccccc1Nc1ncc(-c3ccccc3)s1)c1c(O)ccc(Cl)c12` were 8.64, 5.43 and 7.77.
Consider `Cc1ccc(-c2ccc(Nc3ccccc3N3CC4(CCN(CC(C)(C)C)CC4)c4c(Cl)ccc(O)c43)nc2)cc1`, for which, at P2Y purinoceptor 1 [3], the pKi is 6.46. For the same compound, the pIC50 in series [1] is less than 5.00.
On P2Y purinoceptor 1 [3], `CC(C)(C)CN1CCC2(CC1)CN(c1ccccc1Nc1ccc(-c3ccccc3)nn1)c1c(O)ccc(Cl)c12` had a negative logarithm of the Ki (pKi) of 6.29. In series [1], the pIC50 is less than 4.40.
Compound `CC(C)(C)CN1CCC2(CC1)CN(c1ccccc1Nc1cnc(-c3ccccc3)cn1)c1c(O)ccc(Cl)c12` showed a pKi on P2Y purinoceptor 1 [3] of 7.31. Besides, the pIC50 in [1] is less than 4.40.
Consider `CC(C)(C)CN1CCC2(CC1)CN(c1ccccc1Nc1nnc(-c3ccc(C(F)(F)F)cc3)s1)c1c(O)ccc(C(F)(F)F)c12`, for which the pIC50 is 10.10 on P2Y purinoceptor 1 [13] and 6.35 in [1]. Further, the concentration at 24 h in series [4] was 12 nM; in series [9], 46 nM. The remaining at 10 min in series [5] was 87%; in series [7] it was 86%. In [6], this compound displayed a bioavailability of 22%. Moreover, the half-life in series [8] is 24 h. In addition, the clearance in series [10] is 4 mL/min/kg. Moreover, in [11], the Vd worked out at 6 L/kg. For the same compound, the exposure (AUC) in series [12] was found to be 4.63 µM·h.
On to `CC(C)(C)CN1CCC2(CC1)CN(c1ccccc1Nc1nnc(-c3ccc(C(C)(C)C)cc3)s1)c1c(O)ccc(C(F)(F)F)c12`, for which the pIC50 on P2Y purinoceptor 1 [13] is 9.68; in series [1], 6.06. Besides, the figures for the concentration at 24 h in [4] and in series [9] were 3.6 nM and 54 nM, respectively. Also, the remaining at 10 min in series [5] turned out to be 84%; in [7], 82%. The bioavailability in [6] amounted to 14%. Moreover, the half-life in series [8] was 13 h. The clearance in [10] stood at 1.8 mL/min/kg. The Vd in [11] turned out to be 1.2 L/kg. This compound also gave an AUC in series [12] of 6.96 µM·h.
For the compound `CC(C)(C)CN1CCC2(CC1)CN(c1ccccc1Nc1nnc(-c3ccc(C(C)(C)C)cc3)s1)c1c(O)ccc(C#N)c12`, the pIC50 on P2Y purinoceptor 1 [13] was 9.47; in series [1], 5.92. In addition, the negative-log Ki (pKi) at P2Y purinoceptor 1 [3] was 8.01.
As for `COC(=O)c1ccc(O)c2c1C1(CCN(CC(C)(C)C)CC1)CN2c1ccccc1Nc1nnc(-c2ccc(C(C)(C)C)cc2)s1`, the pIC50 at P2Y purinoceptor 1 [13] was 9.49; in [1] it was 6.08.
On to `CC(C)(C)CN1CCC2(CC1)CN(c1ccccc1Nc1nnc(-c3ccc(OC(F)(F)F)cc3)s1)c1c(O)ccc(F)c12`, for which the pIC50 is 8.57 on P2Y purinoceptor 1 [13] and 5.80 in series [1]. The compound further had a pKi at P2Y purinoceptor 1 [3] of 8.28.
Consider `CC(C)(C)CN1CCC2(CC1)CN(c1ccccc1Nc1nnc(-c3ccc(OC(F)(F)F)cc3)s1)c1c(O)ccc(Cl)c12`, for which the figures for the pIC50 (on P2Y purinoceptor 1 [13]; in [1]) were 9.20 and 6.05, respectively. In addition, the concentration at 24 h was 30 nM in series [4] and 95 nM in series [9]. For the same compound, the results for the remaining at 10 min in series [5] and in series [7] were 94% and 99%, respectively. In addition, in series [6], the bioavailability came out at 28%. Besides, the half-life in series [8] is 12 h. The compound further gave a clearance in series [10] of 2.1 mL/min/kg. In addition, the Vd in series [11] turned out to be 2.1 L/kg. This compound also had an area under the curve (AUC) in [12] of 6.21 µM·h.
With `CC(C)(C)CN1CCC2(CC1)CN(c1ccccc1Nc1nnc(-c3ccccc3Cl)s1)c1c(O)ccc(Cl)c12`, the negative logarithm of the IC50 (pIC50) at P2Y purinoceptor 1 [13] was 8.01; in series [1] it was 4.96.
Taken in the same sequence, the figures for `CC(C)(C)CN1CCC2(CC1)CN(c1ccccc1Nc1nnc(-c3cccc(Cl)c3)s1)c1c(O)ccc(Cl)c12` were 8.44 and 5.59.
For `CC(C)(C)CN1CCC2(CC1)CN(c1ccccc1Nc1nnc(-c3ccc(Cl)cc3)s1)c1c(O)ccc(Cl)c12`, in that order: 8.80 and 5.89.
Turning to `CC(C)(C)CN1CCC2(CC1)CN(c1ccccc1Nc1nnc(-c3cnccn3)s1)c1c(O)ccc(Cl)c12`, the figures for the pIC50 (on P2Y purinoceptor 1 [13]; in series [1]) were 8.82 and 6.03, respectively. The remaining at 10 min in series [5] stood at 37%.
In the case of `Cc1cc(-c2nnc(Nc3ccccc3N3CC4(CCN(CC(C)(C)C)CC4)c4c(Cl)ccc(O)c43)s2)n(C)n1`, the pIC50 was 9.70 on P2Y purinoceptor 1 [13] and 6.05 in series [1]. In addition, the remaining at 10 min in series [5] stood at 75%.

One may read the pIC50 as the negative decadic logarithm of the IC50, by convention in mol/L. Broadly, the pKi is the Ki on a negative log10 scale, so that one unit is a factor of ten. A higher pKi goes with a low Ki. A word on the bioavailability: it is the share of a dose that reaches the circulation, judged against a reference dose that is usually intravenous. A high value points to good availability. The term half-life denotes the time needed for the level to fall by half in the phase considered. The AUC is the area under the concentration-time curve, a measure of exposure.
